The source made the active and inactive calls. No cut-off for these calls is given here.
Legend:
Calf thymus DNA [1] = assay: Binding affinity to calf thymus DNA in 10 mM pH 7.4 Tris-Hcl buffer containing 0.1 mM EDTA and 40 mM NaCl by fluorescence spectroscopy; type: nucleic-acid assay, Bos taurus
Outline: (§1)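 CT DNA was in the same Tris/EDTA buffer with 40 mM NaCl. 0.4 μM ligand was titrated with preformed DNA, incubated 10 min at 20 °C, and excited at 300 or 330 nm. Kd and binding stoichiometry n came from the emission titration.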

[2] = Binding affinity to human Hum21 [5'-G3(T2AG3)3-3'] G-quadruplex DNA at 5 uM in 10 mM pH 7.4 Tris-Hcl buffer containing 0.1 mM EDTA and 0.1 M NaCl by UV-Vis absorption sperctrometry
[3] = Binding affinity to human Hum21 [5'-G3(T2AG3)3-3'] G-quadruplex DNA at 0.4 uM in 10 mM pH 7.4 Tris-Hcl buffer containing 0.1 mM EDTA and 0.1 mM NaCl by fluorescence spectroscopy
HeLa [4] = assay: Cytotoxicity against human HeLa cells at 2 and 5 uM after 15 days by MTT assay
HEK-293T [5] = assay: Cytotoxicity against transformed HEK293T cells at 2 and 5 uM after 15 days by MTT assay; settings: Homo sapiens
HEK-293T [6] = assay: Cytotoxicity against transformed HEK293T cells at 0.5 to 8 uM after 72 hrs by MTT assay; type: functional, cell-based; settings: Homo sapiens
Outline: (§2)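 Cells were seeded at 15.0 × 10³/well and grown 72 h to >70% confluency. They were treated with ligand or 0.1% DMSO in 10% FBS for 72 h at 37 °C, 5% CO2, then given fresh DMEM/10% FBS. MTT (5 mg/mL stock) was added for 4 h, formazan dissolved in DMSO, and read at 595 nm. Viability was normalized to untreated cells after DMSO-blank subtraction. Doses were run in triplicate, with at least three independent experiments.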

HeLa [7] = assay: Cytotoxicity against human HeLa cells at 0.5 to 8 uM after 72 hrs by MTT assay; type: functional, cell-based; outline: as §2
Calf thymus DNA [8] = assay: Binding affinity to calf thymus DNA at 0.4 uM in 10 mM pH 7.4 Tris-Hcl buffer containing 0.1 mM EDTA and 40 mM NaCl by fluorescence spectroscopy; type: nucleic-acid assay; settings: Bos taurus; outline: as §1
[9] = Binding affinity to human Hum21 [5'-G3(T2AG3)3-3'] G-quadruplex DNA at 5 uM in 10 mM pH 7.4 Tris-Hcl buffer containing 0.1 mM EDTA and 0.1 M KCl by UV-Vis absorption sperctrometry
[10] = Drug uptake in nucleus of human HeLa cells at 10 uM after 12 hrs by propidium iodide staining; type: ADME, cell-based
Outline: (§3)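 Cells were grown on glass coverslips and treated with 10 μM ligand for 12 h. They were washed in DPBS, fixed in 4% paraformaldehyde for 10 min, and permeabilized with 0.1% Triton X-100 for 5 min. Nuclei were counterstained with propidium iodide. Blue ligand fluorescence and nuclear localization were imaged by confocal microscopy.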

Homo sapiens [11] = organism: Homo sapiens; assay: Binding affinity to human Hum21 [5'-G3(T2AG3)3-3'] G-quadruplex DNA in 10 mM pH 7.4 Tris-Hcl buffer containing 0.1 mM EDTA and […] by CD spectroscopy
[12] = Drug uptake in cytoplasm of HFF cells at 10 uM after 12 hrs by confocal microscopy; type: ADME, cell-based; settings: human; outline: as §3
[13] = Drug uptake in nucleus of human HeLa cells at 10 uM after 12 hrs by confocal microscopy; type: ADME, cell-based; outline: as §3
HEK-293T [14] = assay: Cytotoxicity against transformed HEK293T cells after 72 hrs by MTT assay; type: functional, cell-based; settings: Homo sapiens; outline: as §2
[15] = Displacement of thiazole orange from human Hum21 [5'-G3(T2AG3)3-3'] G-quadruplex DNA in presence of 10 mM pH 7.4 Tris-Hcl buffer containing 0.1 mM EDTA and […] by fluorescent intercalator displacement assay
A549 [16] = assay: Cytotoxicity against human A549 cells after 72 hrs by MTT assay; type: functional, cell-based; settings: A549, 72 h; outline: as §2
Homo sapiens [17] = organism: Homo sapiens; assay: Induction of formation of human Hum21 [5'-G3(T2AG3)3-3'] G-quadruplex DNA at [compound]/[DNA] ratio of 5 in 10 mM pH 7.4 Tris-Hcl buffer containing 0.1 mM EDTA and […] by CD spectroscopy
Outline: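 Hum21 was folded in the presence of ligand at the stated [L]:[DNA] ratio in 10 mM Tris-HCl pH 7.4, 0.1 mM EDTA, 0.1 M KCl or NaCl. Annealing was 95 °C for 5 min with slow cooling to 24 °C over 24 h. Topology was read from CD spectra recorded at 20 °C.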

Homo sapiens [18] = organism: Homo sapiens; assay: Binding affinity to human Hum21 [5'-G3(T2AG3)3-3'] G-quadruplex DNA assessed as change in melting temperature in 10 mM pH 7.4 Tris-Hcl buffer containing 0.1 mM EDTA and […] measured after 12 hrs by UV-Vis absorption sperctrometry (reference value: 7 to 13 degC)
Homo sapiens [19] = organism: Homo sapiens; assay: Binding affinity to human Hum21 [5'-G3(T2AG3)3-3'] G-quadruplex DNA assessed as change in melting temperature in 10 mM pH 7.4 Tris-Hcl buffer containing 0.1 mM EDTA and 0.1 mM NaCl […] (reference value: 7 to 10 degC)
[20] = Selectivity index, ratio of Kd for calf thymus DNA to Kd for human Hum21 [5'-G3(T2AG3)3-3'] G-quadruplex DNA
Outline: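 Selectivity is the ratio of fluorescence-titration Kd for CT DNA (Tris-HCl pH 7.4, 40 mM NaCl, 0.1 mM EDTA) to Kd for preformed Hum21 G4 DNA (Tris-HCl pH 7.4, 0.1 M NaCl/KCl, 0.1 mM EDTA).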

HFF = assay: Cytotoxicity against HFF cells at 0.5 to 8 uM after 72 hrs by MTT assay; type: cell-based; settings: human; outline: as §2
HeLa [21] = assay: Induction of apoptosis in human HeLa cells at 10 uM after 12 hrs by Annexin V and propidium iodide staining based FACS analysis; type: functional
Outline: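 HeLa cells were seeded at 0.25 million per well, and after 24 h exposed to 10 μM ligand for 12 h. Cells were washed, trypsinized and resuspended in HEPES binding buffer (0.14 M NaCl, 2.5 mM CaCl2). They were stained with Annexin V-FITC and PI (final 1 μg/mL, 5 min), then analyzed by flow cytometry. Gated Annexin-only-positive cells were scored as apoptotic.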

A549 [22] = assay: Cytotoxicity against human A549 cells at 0.5 to 8 uM after 72 hrs by MTT assay; type: functional, cell-based; outline: as §2
HeLa [23] = assay: Cytotoxicity against human HeLa cells after 72 hrs by MTT assay; type: functional, cell-based; outline: as §2
[24] = Displacement of thiazole orange from telomeric duplex DNA (unknown origin) in presence of 10 mM pH 7.4 Tris-Hcl buffer containing 0.1 mM EDTA and […] by fluorescent intercalator displacement assay

| SMILES | Kd (Calf thymus DNA [1]) [µM] | Kd [2] [µM] | Kd [3] [µM] | inhibition (HeLa [4]) | inhibition (HEK-293T [5]) | Activity (HEK-293T [6]) | Activity (HeLa [7]) | Activity (Calf thymus DNA [8]) | Kd [9] [µM] | Drug uptake [10] | Activity (Homo sapiens [11]) | Drug uptake [12] | Drug uptake [13] | IC50 (HEK-293T [14]) [µM] | DC50 [15] [µM] | IC50 (A549 [16]) [µM] | Activity (Homo sapiens [17]) | ΔTm (Homo sapiens [18]) [°C] | ΔTm (Homo sapiens [19]) [°C] | Ratio [20] | other results |
| --- | --- | --- | --- | --- | --- | --- | --- | --- | --- | --- | --- | --- | --- | --- | --- | --- | --- | --- | --- | --- | --- |
| CN1CCN(CCCCn2c3ccc(-c4nc5cc(N6CCN(C)CC6)ccc5[nH]4)cc3c3cc(-c4nc5cc(N6CCN(C)CC6)ccc5[nH]4)ccc32)CC1 | 196 | 0.34 | 0.15 | Active | Active | Active | Active | inactive | 0.13 | Active | Active | Active | Active | 8 | 0.61 | 8 | inactive | 16 | 12 | 576 | Activity (HFF): Non-toxic; Activity (HeLa [21]): 25%; Activity (A549 [22]): Active; IC50 (HeLa [23]): 8 µM; DC50 [24]: Not Active |
| CN1CCN(CCCCn2c3ccc(-c4nc5cc(N6CCN(CCO)CC6)ccc5[nH]4)cc3c3cc(-c4nc5cc(N6CCN(CCO)CC6)ccc5[nH]4)ccc32)CC1 | 25 | 0.05 | 0.08 | Active | Active | Active | Active | inactive | 0.03 | Active | Active | Active | Active | 8 | 1.12 | 8 | Active | 19 | 15 | 500 | Activity (HFF): Non-toxic; Activity (HeLa [21]): 55%; Activity (A549 [22]): Active; IC50 (HeLa [23]): 8 µM; DC50 ([24]; read-out: DC50): > 8 µM |

Reference: ChEMBL document CHEMBL3351262, “Design and synthesis of new benzimidazole-carbazole conjugates for the stabilization of human telomeric DNA, telomerase inhibition, and their selective action on cancer cells” (J Med Chem, 2014)
